High-throughput results (PubChem)
This is a sample that favours compounds with a hit; in the whole collection about 2.2% have one here.
APJ antag = blocks the human apelin receptor APJ; P35414; CHO-K1 APJ beta-arrestin complementation, luminescence; inhibition, % at 20 µM; 330,000 tested, 0.32% active; AID 2521;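 active = inhibition above about 40% at 20 µM, limit read from the data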;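 also: cells challenged with 10 nM apelin-13 agonist together with compound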
APJ agonist = agonists of human APJ apelin receptor; P35414; CHO-K1 APJ PathHunter beta-arrestin, luminescence; 0% DMSO wells, 100% apelin; activation, % at 20 µM; 330,000 tested, 0.11% active; AID 2520;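 active = activation more than six SD over the plate average, tested at 20 µM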
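Material: engineered CHO-K1 APJ arrestin reporter cells; amount: 1000 CHO-K1 reporter cells seeded per well; incubation: compound stimulation 90 min at 25 °C, detection 60 min; signal: luminescent beta-gal fragment complementation, chemiluminescent substrate; read-out basis: APJ agonist activity; controls: DMSO-only wells as negative, 10 nM Apelin-13 as positive control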
m5-HT2A agonist = activates the mouse 5-HT2A serotonin receptor. P35363. CHO-K1 mHTR2A beta-arrestin complementation, luminescence; percent of 30 µM serotonin response. activation, % at 7.6 µM. 360,000 tested, 0.66% active;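 active = activation above a run cutoff, the mean activation of all tested compounds plus 3 SD, cut at about 14% in these data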
EBI2 block = EBI2 (human) antagonism; P32249; EBI2 beta-arrestin recruitment, luminescence, 7a,25-OHC stimulated; 360,000 tested, 0.81% active; AID 651636; inhibition, % at 5 µM; in the data active = inhibition above about 38%;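 also: enzyme fragment complementation signal reports receptor beta-arrestin coupling in cells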
Target sequence (P32249 whole entry, looked up, the tested form may be a part): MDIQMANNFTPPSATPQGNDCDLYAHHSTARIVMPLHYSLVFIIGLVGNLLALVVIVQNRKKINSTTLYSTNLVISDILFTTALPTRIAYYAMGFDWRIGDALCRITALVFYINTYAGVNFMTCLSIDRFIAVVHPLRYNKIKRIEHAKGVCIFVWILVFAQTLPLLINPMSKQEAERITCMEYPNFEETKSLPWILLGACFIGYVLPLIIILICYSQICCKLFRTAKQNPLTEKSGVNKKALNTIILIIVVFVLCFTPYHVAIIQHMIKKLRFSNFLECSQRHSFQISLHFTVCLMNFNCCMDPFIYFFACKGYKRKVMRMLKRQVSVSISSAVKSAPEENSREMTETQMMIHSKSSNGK
CCR6 antag = antagonists of human CCR6 receptor; CHO-K1 CCR6 PathHunter beta-arrestin, luminescence, CCL20-stimulated; inhibition, % at 20 µM; 340,000 tested, 0.49% active; AID 493098;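 active = compounds whose inhibition of the agonist-driven luminescence signal at 20 µM reaches about 50%, limit read from the data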;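 also: cells stimulated with CCL20 at 14 nM final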
CXCR6 block = inhibitors of human CXCR6 receptor | inhibition, % at 20 µM | CHO-K1 PathHunter CXCR6 beta-arrestin, luminescence | O00574 | AID 602244 | 360,000 tested, 0.36% active; in the data active = inhibition above about 34%, passing the limit was not always enough;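 also: antagonist mode with CXCL16 agonist at 10 nM final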
Target sequence (O00574 whole entry, looked up): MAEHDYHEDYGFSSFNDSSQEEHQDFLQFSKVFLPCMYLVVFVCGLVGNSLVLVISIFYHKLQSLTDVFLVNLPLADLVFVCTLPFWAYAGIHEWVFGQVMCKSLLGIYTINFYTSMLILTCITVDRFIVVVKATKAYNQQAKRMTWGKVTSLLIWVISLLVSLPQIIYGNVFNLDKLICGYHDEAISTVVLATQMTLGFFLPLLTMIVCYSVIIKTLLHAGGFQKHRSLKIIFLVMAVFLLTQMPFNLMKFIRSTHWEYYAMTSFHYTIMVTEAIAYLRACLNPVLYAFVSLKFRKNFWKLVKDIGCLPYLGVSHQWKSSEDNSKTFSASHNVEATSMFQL
A number is an active result; 0 = inactive; - = no result shown.

SMILES | APJ antag | APJ agonist | m5-HT2A agonist | EBI2 block | CCR6 antag | CXCR6 block
CCOc1ccc2nc(NC(=O)Nc3ccccc3)sc2c1 | 0 | 0 | 0 | 0 | 0 | 0
CC(C)(C)c1nnc(N/N=C/c2ccccc2O)n(N)c1=O | 0 | 0 | 0 | 80.5 | 0 | 0
CCCCN(C=O)c1c(CC)nc2ccc(C(=O)N3CCCCC3)cn12 | - | - | 0 | 0 | - | 0
O=C(NC(c1ccc(-c2ccccc2)cc1)c1cnccn1)C1CCN(Cc2ccc3c(c2)OCO3)CC1 (centres undefined) | - | - | 0 | 0 | - | 0
COC(=O)C1=C(C)N(c2ccc(C)c(C)c2)/C(=C/c2ccco2)C1=O | 0 | 0 | 18 | 0 | 0 | 0
CC(OC(=O)c1ccc(S(C)(=O)=O)c([N+](=O)[O-])c1)C(=O)NC1C2CC3CC(C2)CC1C3 (centres undefined) | - | - | 0 | 65 | - | 0
Cc1cc(C)c(S(=O)(=O)/N=C2/C=C(Sc3ncn[nH]3)C(=O)c3ccccc32)cc1C | - | - | 0 | 0 | 79.1 | 46.4
Cc1noc(C)c1NC(=O)N(C)C[C@H]1OCc2cnnn2CCCC(=O)N([C@H](C)CO)C[C@H]1C | - | - | 0 | 0 | - | 0
O=C(c1ccccc1)c1cc(Cl)ccc1N1C(=O)C=CC1=O | - | - | 0 | 0 | 106.2 | 61.3
CCC(C)[C@H]1CNC(=O)C(=O)N1CCc1cccc2ccccc12 (some centres undefined) | - | - | 0 | 0 | - | 0
CN(C)c1nc(=NCc2ccco2)ss1 | - | - | 0 | 0 | 103.8 | 99.8
O=C1NC[C@H](Cc2ccccc2)N(C[C@@H]2CCCN2C[C@H](Cc2ccc(O)cc2)N2C[C@H](Cc3ccccc3)N(CC3CCCCCC3)C(=O)C2=O)C1=O | - | - | 0 | 0 | - | 0
CN(C)CCCN(C(=O)c1ccc(S(=O)(=O)N2CCc3ccccc3C2)cc1)c1nc2c(F)cccc2s1 | 0 | 0 | 0 | 0 | 0 | 0
CCOC(=O)CSC1=NC(=O)/C(=C/c2ccc(Br)cc2)S1 | 0 | 0 | 0 | 0 | 59.0 | 0
O=C(C=Cc1ccccc1)c1ccc([N+](=O)[O-])cc1 | - | - | 0 | 0 | 0 | 0
COc1ccc(S(=O)(=O)N(C)CC(=O)NCc2ccco2)cc1Cl | 0 | 0 | 0 | 0 | 0 | 0
Cc1ccsc1C1Nc2ccc3ncccc3c2C2=C1C(=O)CCC2 (centres undefined) | 0 | 0 | 0 | 69.6 | 0 | 0
CCc1nc2ccc(C(=O)NCc3ccccc3OC)cn2c1N(C)Cc1ccc(N(C)C)cc1 | - | - | 0 | 0 | - | 0
C=CCc1cccc(/C=N/NC(=O)C(C)Nc2cccc(C)c2)c1O (centres undefined) | 0 | 0 | 0 | 39.6 | 0 | 0
O=C(NCc1ccccc1)C(c1ccccc1)n1c(-c2ccccn2)nc2ccccc21 (centres undefined) | - | - | 0 | 0 | - | -
Cc1nc2ccc(NC(=O)c3cc([N+](=O)[O-])cc([N+](=O)[O-])c3Cl)cc2s1 | - | - | 0 | 0 | 96.9 | 0
Cc1cc(F)cc(-c2cc(C(=O)NCc3ccco3)[nH]n2)c1 | - | - | 0 | 0 | - | 0
Cc1ccccc1OCCCN1C(=O)C(=O)c2cccc(C)c21 | 47.8 | 0 | 0 | 0 | 58.1 | 0
CN(C)CCC(=O)N1C/C(=C/c2ccccc2)C(=O)/C(=C\c2ccccc2)C1 | - | - | 0 | 0 | 78.5 | 66.4
Cc1cccc2c1N(CCCOc1ccc(C(C)(C)C)cc1)C(=O)C2=O | 0 | 0 | 0 | 0 | 51.5 | 0
SMILES | APJ antag | APJ agonist | m5-HT2A agonist | EBI2 block | CCR6 antag | CXCR6 block
Cc1ccc(S(=O)(=O)N(C)C[C@@H]2OCc3cnnn3CCCC(=O)N([C@H](C)CO)C[C@@H]2C)cc1 | - | - | 0 | 0 | - | 0
O=C(NCc1cccnc1)/C(=C/c1ccc(-c2ccc(Cl)cc2)o1)S(=O)(=O)c1ccccc1 | 0 | 0 | 0 | 54.4 | 0 | 0
O=C(COC(=O)c1ccccc1C(=O)c1ccc(Cl)c([N+](=O)[O-])c1)NC1CCCCCC1 | 0 | 0 | 0 | 53.0 | 0 | 0
CSCCC(C(=O)NCc1ccccc1)n1c(C2CCN(C(C)=O)CC2)nc2ccccc21 (centres undefined) | - | - | 0 | 0 | - | -
Oc1ccc(Nc2nnc(-c3ccc(O)cc3)c3ccccc23)cc1 | 0 | 0 | 0 | 0 | 0 | 0
Cn1c(C(=O)N2CCN(c3ccccn3)CC2)cc2ccccc21 | 0 | 0 | 0 | 0 | 0 | 0
CN1CCN(c2ccc([N+](=O)[O-])c(-n3nc(-c4ccccc4)c4ccccc4c3=O)c2)CC1 | 0 | 0 | 0 | 0 | 52.1 | 0
O=C(O)c1cc2cc(Cl)ccc2[nH]1 | - | - | 0 | 0 | 0 | 0
COc1ccc(-c2csc(NC(=S)NC(=O)c3ccco3)n2)cc1Br | 0 | 0 | 0 | 0 | 0 | 0
N#C/C(=C\c1ccc(-c2cccc([N+](=O)[O-])c2)o1)C(=O)N1CCOCC1 | 0 | 0 | 0 | 0 | 0 | 0
N#CC1C(=O)NC(c2ccccc2)=CC1c1ccccc1 (centres undefined) | - | - | 0 | 0 | 52.1 | 0
O=C(NCc1ccccc1)c1cc(C2CCCCN2S(=O)(=O)c2ccccc2)on1 (centres undefined) | - | - | 0 | 0 | - | 0
COCC(=O)N(C)C[C@@H]1Oc2cc(-c3ccc(F)cc3)ccc2S(=O)(=O)N([C@H](C)CO)C[C@H]1C | - | - | 0 | 0 | - | 0
O=C(CNc1ccc(C(F)(F)F)cc1)Nc1cccc(S(=O)(=O)N2CCCCC2)c1 | - | - | 0 | 0 | - | 0
CC(C)c1ccc(O)c(NC(=S)NC(=O)c2ccc3c(c2)OCO3)c1 | 0 | 0 | 0 | 0 | - | 45.1
CCCCCCCCN1C(=O)[C@H](CC(=O)N2CCN(C(=O)c3ccco3)CC2)C[C@@]2(C(=O)OC)CCCCC=C12 | - | - | 0 | 0 | - | 0
CC(C)(C)c1ccc(C(O)c2ncc(-c3ccc(F)cc3)[nH]2)cc1 (centres undefined) | - | - | 0 | 0 | - | 0
CCCOc1nc2c(c(=O)n(C)c(=O)n2C)n1CCC | 0 | 0 | 0 | 0 | 0 | 0
CC(=O)c1cccc(NC(=S)NC(=O)c2cncc(Br)c2)c1 | 0 | 0 | 0 | 0 | 56.0 | 0
CCC(C(=O)OCC(=O)Nc1ccc(OC)cc1OC)c1ccccc1 (centres undefined) | 0 | 0 | 0 | 0 | 0 | 0
O=C(O)c1ccccc1N=Nc1ccc(O)cc1 | 0 | 0 | 19.4 | 0 | 0 | 0
O=C1S/C(=C\c2ccc(N3CCOCC3)o2)C(=O)N1Cc1ccc(F)cc1 | 0 | 0 | 0 | 47.4 | 0 | 0
CCOC(=O)c1ccc(S(=O)(=O)N2CCN(CC(O)COc3ccc(C#N)cc3)CC2)cc1 (centres undefined) | 0 | 0 | 0 | 49.7 | 0 | 0
